Test results from ChEMBL document CHEMBL4831519, “Discovery of the first-in-class dual PPARδ/γ partial agonist for the treatment of metabolic syndrome” (Eur J Med Chem, 2021).
Values belong to the compound of their own block, whether it stands above or below them. The source made the active and inactive calls. The calls are words filed in the database; no cut-off is given here.

Legend:
[1] = target: T1, Peroxisome proliferator-activated receptor alpha (Homo sapiens, UniProt Q07869); assay: Agonist activity at human PPARalpha transfected in human HepG2 cells incubated for 18 hrs by Renilla/Firefly dual-luciferase reporter assay; format: cell-based
T1 sequence (Q07869 whole entry): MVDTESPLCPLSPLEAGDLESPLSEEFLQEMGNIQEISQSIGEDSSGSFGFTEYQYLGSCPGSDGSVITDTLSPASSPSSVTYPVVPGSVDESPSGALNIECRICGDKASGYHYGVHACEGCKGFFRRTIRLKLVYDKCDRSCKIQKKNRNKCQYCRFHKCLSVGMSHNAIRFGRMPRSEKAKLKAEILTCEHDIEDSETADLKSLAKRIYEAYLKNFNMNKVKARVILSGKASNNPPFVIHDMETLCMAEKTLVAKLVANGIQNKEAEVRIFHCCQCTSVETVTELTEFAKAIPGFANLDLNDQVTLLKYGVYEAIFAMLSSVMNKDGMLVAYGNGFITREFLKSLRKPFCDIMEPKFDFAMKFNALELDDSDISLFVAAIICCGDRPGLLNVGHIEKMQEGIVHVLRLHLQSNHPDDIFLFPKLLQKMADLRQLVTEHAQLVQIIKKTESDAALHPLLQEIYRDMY

Mus musculus [2] = organism: Mus musculus; settings: dose 10.0 mg/kg, time 30.0 day
Mus musculus [3] = organism: Mus musculus; settings: dose 10.0 mg/kg, time 30.0 day; remark: listed apart in the source
Mus musculus [4] = organism: Mus musculus; settings: dose 10.0 mg/kg, time 30.0 day; remark: listed apart in the source
Mus musculus [5] = organism: Mus musculus; settings: dose 10.0 mg/kg, time 30.0 day; remark: listed apart in the source
Mus musculus [6] = organism: Mus musculus; settings: dose 10.0 mg/kg, time 30.0 day; remark: listed apart in the source
[7] = Induction of hepatic steatosis in ob/ob mouse at 10 mg/kg, po administered once daily for 30 days by hematoxylin-eosin staining based histopathological analysis; format: organism-based; settings: in vivo, 720 h, time 30 day
Summary of the method: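 Liver sections were stained with hematoxylin-eosin and viewed at 400× for steatosis and ballooning, with normal controls included.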

[8] = Toxicity in ob/ob mouse assessed as weight gain at 10 mg/kg, po administered once daily for 30 days and measured every 5 days; format: organism-based; settings: in vivo, 720 h, time 30 day
Summary of the method: (§1)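 Food and water intake measured daily and body weight every 5 days. n = 6, mean SD; Student's t-test vs vehicle, with one-way ANOVA/Tukey.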

Mus musculus [9] = organism: Mus musculus; settings: dose 10.0 mg/kg, time 30.0 day; remark: listed apart in the source
[10] = target: T2, Peroxisome proliferator-activated receptor delta (Homo sapiens, UniProt Q03181); assay: Agonist activity at human PPARdelta transfected in human HEK293 cells incubated for 18 hrs by Renilla/Firefly dual-luciferase reporter assay; format: cell-based
T2 sequence (Q03181 whole entry): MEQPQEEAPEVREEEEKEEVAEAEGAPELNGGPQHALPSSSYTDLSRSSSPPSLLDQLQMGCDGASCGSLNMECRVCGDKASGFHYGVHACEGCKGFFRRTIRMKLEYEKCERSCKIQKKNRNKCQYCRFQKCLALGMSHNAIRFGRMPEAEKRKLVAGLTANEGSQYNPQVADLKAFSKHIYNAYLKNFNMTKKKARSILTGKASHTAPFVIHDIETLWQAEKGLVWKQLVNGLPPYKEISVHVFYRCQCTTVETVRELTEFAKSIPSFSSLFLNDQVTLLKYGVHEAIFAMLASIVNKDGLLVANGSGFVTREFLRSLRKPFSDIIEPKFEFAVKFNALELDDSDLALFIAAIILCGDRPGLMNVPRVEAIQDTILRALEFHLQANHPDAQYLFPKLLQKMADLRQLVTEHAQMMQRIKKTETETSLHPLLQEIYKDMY

[11] = target: T3, Peroxisome proliferator-activated receptor gamma (Homo sapiens, UniProt P37231); assay: Agonist activity at human PPARgamma transfected in human HEK293 cells incubated for 18 hrs by Renilla/Firefly dual-luciferase reporter assay; format: cell-based
T3 sequence (P37231 whole entry): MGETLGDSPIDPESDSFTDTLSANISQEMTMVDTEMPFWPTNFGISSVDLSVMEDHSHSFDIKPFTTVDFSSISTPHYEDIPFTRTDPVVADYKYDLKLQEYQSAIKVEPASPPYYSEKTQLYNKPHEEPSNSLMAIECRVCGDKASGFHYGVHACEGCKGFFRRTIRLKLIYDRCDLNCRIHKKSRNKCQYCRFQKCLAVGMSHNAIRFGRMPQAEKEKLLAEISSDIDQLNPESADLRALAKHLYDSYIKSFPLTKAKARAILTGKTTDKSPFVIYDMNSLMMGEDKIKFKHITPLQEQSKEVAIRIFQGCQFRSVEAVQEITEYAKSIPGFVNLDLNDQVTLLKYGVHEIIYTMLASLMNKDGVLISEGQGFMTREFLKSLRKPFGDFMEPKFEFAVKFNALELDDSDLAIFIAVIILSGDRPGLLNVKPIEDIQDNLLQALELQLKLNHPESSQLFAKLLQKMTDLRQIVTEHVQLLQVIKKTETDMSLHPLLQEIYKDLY

[12] = Toxicity in ob/ob mouse assessed as weight gain at 20 mg/kg, po administered once daily for 30 days and measured every 5 days; format: organism-based; settings: in vivo, 720 h, time 30 day; summary of the method: as §1
[13] = Cmax in Sprague-Dawley rat at 3 mg/kg, po measured for 24 hrs by LC-MS/MS analysis; format: ADME, organism-based; design: route oral, dose 3 mg/kg, time 24 hrs; settings: in vivo
Summary of the method: (§2)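 Male SD rats (eight weeks old at purchase) dosed orally at 3 mg/kg. Plasma profile followed over 0–24 h to derive AUC0–24h, Cmax, CL and T1/2. Values are mean SD of four rats.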

[14] = Clearance in Sprague-Dawley rat at 3 mg/kg, po measured for 24 hrs by LC-MS/MS analysis; format: ADME, organism-based; settings: in vivo; summary of the method: as §2
[15] = AUC (0 to 24 hrs) in Sprague-Dawley rat at 3 mg/kg, po measured after 24 hrs by LC-MS/MS analysis; format: ADME, organism-based; design: route oral, time 24 hrs, dose 3 mg/kg; settings: in vivo; summary of the method: as §2
[16] = Half-life in Sprague-Dawley rat at 3 mg/kg, po measured for 24 hrs by LC-MS/MS analysis; format: ADME, organism-based; settings: in vivo; summary of the method: as §2

Structure (SMILES): Cc1cc(/C=C2\Oc3cc(OCCC(C)C)ccc3C2=O)cc(C)c1OC(C)(C)C(=O)O
EC50 [1]: 7.72 µM

Structure (SMILES): CN(CCOc1ccc(CC2SC(=O)NC2=O)cc1)c1ccccn1 (stereo not given) [ROSIGLITAZONE]
inhibition (Mus musculus [2]): inactive
inhibition (Mus musculus [3]): inactive
inhibition (Mus musculus [4]): inactive
inhibition (Mus musculus [5]): inactive
inhibition (Mus musculus [6]): inactive
Activity [7]: Toxic
Activity [8]: Toxic
inhibition (Mus musculus [9]): inactive

Structure (SMILES): COc1ccc2c(c1)O/C(=C\c1cc(C)c(OC(C)(C)C(=O)O)c(C)c1)C2=O
EC50 [1]: 3.68 µM

Structure (SMILES): CSc1ccc(C(=O)/C=C/c2cc(C)c(OC(C)(C)C(=O)O)c(C)c2)cc1 [ELAFIBRANOR]
EC50 [11]: 3.96 µM
EC50 [1]: 0.375 µM

Structure (SMILES): CCOc1ccc2c(c1)O/C(=C\c1cc(C)c(OC(C)(C)C(=O)O)c(C)c1)C2=O
EC50 [1]: 4.64 µM

Structure (SMILES): Cc1cc(/C=C2\Oc3cc(OCC4CC4)ccc3C2=O)cc(C)c1OC(C)(C)C(=O)O
Activity [12]: Non-Toxic
Cmax [13]: 8670 ng/mL
CL/F [14]: 0.351 mL/min/kg
AUC(0-t) at 24 h [15]: 51100 ng·h/mL
half-life [16]: 3.85 h

Structure (SMILES): CCCOc1ccc2c(c1)O/C(=C\c1cc(C)c(OC(C)(C)C(=O)O)c(C)c1)C2=O
EC50 [1]: 6.91 µM

Second part, the compound after the results:

EC50 [1]: > 10 µM
Structure (SMILES): Cc1cc(/C=C2\Oc3cc(OCC(C)C)ccc3C2=O)cc(C)c1OCC(=O)O

EC50 [10]: 3.22 µM
EC50 [1]: > 10 µM
Structure (SMILES): COc1ccc2c(c1)O/C(=C\c1cc(C)c(OCC(=O)O)c(C)c1)C2=O

EC50 [1]: > 10 µM
Structure (SMILES): CCOc1ccc2c(c1)O/C(=C\c1cc(C)c(OCC(=O)O)c(C)c1)C2=O

EC50 [1]: > 10 µM
Structure (SMILES): CCCOc1ccc2c(c1)O/C(=C\c1cc(C)c(OCC(=O)O)c(C)c1)C2=O

EC50 [1]: > 10 µM
Structure (SMILES): Cc1cc(/C=C2\Oc3cc(OCC4CC4)ccc3C2=O)cc(C)c1OCC(=O)O
